Exocytosis inh: blocks lytic granule exocytosis | TALL-104 LAMP-1 surface exposure, flow cytometry; cells stimulated with thapsigargin and PMA | inhibition, % at 10 µM | 0.66% of 360,000 active | AID 651702;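 active = inhibition above about 55%, limit read from the data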
VLA-4 inh: inhibition in a human VLA-4 binding assay; VLA-4 expressing cells, ligand binding flow cytometry; 0.2% of 330,000 active; inhibition, % (about 7 µM as worked out from the volumes in the protocol); P13612; AID 2557; in the data active = inhibition above about 50%
MT1-MMP act inh: MT1-MMP (human) activation inhibition; P50281; HT1080 RFP-PRO-GFP cells, GFP/RFP ratio fluorescence, overnight; percent of plate control window, DMSO zero; GFP/RFP ratio change, % at 20 µM; 0.061% of 360,000 active; AID 651647;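 active = GFP/RFP ratio change of at least 30% with cell ATP level not reduced by more than half and red fluorescence within 50% of control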
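system = RFP-PRO-GFP reporter HT1080 cells | dosing = 20 µM single dose, 1% DMSO | timing = overnight cell settling, then overnight compound exposure, 37 °C, 5% CO2 | read-out basis = GFP/RFP fluorescence ratio | controls = DMSO and RFP-L50D-GFP cell wells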
ABCB6 inh 2: blocks the human ABCB6 transporter | Q9NP58 | K562-ABCB6 porphyrin accumulation, flow cytometry, 1 h; stronger effect = lower value | fluorescence ratio to DMSO, % at 10 µM | 0.19% of 360,000 active;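 active = fluorescence ratio to DMSO below 75%, the collection mean minus 3 SD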;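 also: signal is porphyrin accumulated inside mitochondria; 100% equals median channel fluorescence of DMSO control wells; lower ratio means ABCB6 inhibition with less porphyrin fluorescence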
DAGLB inh: diacylglycerol lipase beta (human) inhibition; inhibition, % at 5.17 µM; HEK293T DAGLB membrane lysate, EnzChek fluorogenic substrate; 0.059% of 340,000 active; Q8NCG7; AID 504411; in the data active = inhibition above about 34%;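 also: 0% = enzyme with vehicle and 100% = wells lacking enzyme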
Target sequence (Q8NCG7 whole entry, looked up): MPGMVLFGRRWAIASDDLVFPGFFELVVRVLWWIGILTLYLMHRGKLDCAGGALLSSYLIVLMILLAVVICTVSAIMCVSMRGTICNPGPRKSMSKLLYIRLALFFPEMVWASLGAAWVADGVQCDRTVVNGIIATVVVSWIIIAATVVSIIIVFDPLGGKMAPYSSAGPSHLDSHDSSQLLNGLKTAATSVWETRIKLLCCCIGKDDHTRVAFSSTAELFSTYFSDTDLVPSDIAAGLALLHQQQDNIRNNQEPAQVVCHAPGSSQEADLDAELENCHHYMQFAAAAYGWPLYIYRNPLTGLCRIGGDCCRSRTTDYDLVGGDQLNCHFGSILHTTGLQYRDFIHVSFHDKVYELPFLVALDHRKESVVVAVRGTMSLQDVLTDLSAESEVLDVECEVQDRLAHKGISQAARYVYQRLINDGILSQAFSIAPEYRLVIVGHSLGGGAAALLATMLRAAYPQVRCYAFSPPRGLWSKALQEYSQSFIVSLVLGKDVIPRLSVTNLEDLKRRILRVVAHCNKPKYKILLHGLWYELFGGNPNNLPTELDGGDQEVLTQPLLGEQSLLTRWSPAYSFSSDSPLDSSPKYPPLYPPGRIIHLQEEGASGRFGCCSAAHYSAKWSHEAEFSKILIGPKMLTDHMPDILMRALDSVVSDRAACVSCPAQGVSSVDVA
FGF22 binding: shifts melting point of recombinant human FGF22; recombinant FGF22 thermal shift, SYPRO orange fluorescence; percent of sucrose octasulfate shift, DMSO zero; AID 651658; activity (Tm shift, normalised), % at 9.99 µM; Q9HCT0; 1.5% of 340,000 active;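 active = mean Tm shift, scaled 0 neutral to 100 positive control, at about 1.3% or above, every replicate too, limit read from the data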
Starred values were filed as active, the others as inactive. Most compounds without a hit are left out; they make up all but 2% or so of the library.

For C[C@H](CO)N1C[C@H](C)[C@@H](CN(C)C(=O)Nc2cccc3ccccc23)OCCCC[C@H](C)Oc2ccc(NC(=O)Nc3ccc4c(c3)OCO4)cc2C1=O the results were FGF22 binding 1.7*.
For O=C(NCc1ccccn1)C(=O)Nc1ccccc1 the results were Exocytosis inh 0, VLA-4 inh 6, MT1-MMP act inh -12, ABCB6 inh 2 97, DAGLB inh 1 and FGF22 binding 0.
`COc1ccccc1NC(=O)COC(=O)CC(C)(C)CC1=NS(=O)(=O)c2ccccc2N1` gave Exocytosis inh 0, VLA-4 inh 2, MT1-MMP act inh 3, ABCB6 inh 2 98, DAGLB inh 1 and FGF22 binding 0.
Screening O=C(CN(C(=O)c1csnn1)c1ccccc1F)NCc1ccc2c(c1)OCO2 returned Exocytosis inh 2, VLA-4 inh -5, MT1-MMP act inh -3, ABCB6 inh 2 96, DAGLB inh 1 and FGF22 binding 0.
For O=c1[nH]cc(CN2CCOCC2)c(=O)[nH]1 the results were Exocytosis inh 2, MT1-MMP act inh 3, ABCB6 inh 2 96, DAGLB inh 0 and FGF22 binding 43*.
CC1(C)CC(NC(=O)COc2ccccc2Cl)CC(C)(C)N1 was read as Exocytosis inh 1, VLA-4 inh 2, MT1-MMP act inh 3, ABCB6 inh 2 99, DAGLB inh -3 and FGF22 binding 44*.
`COCC(=O)Nc1ccc2c(c1)[C@H]1C[C@@H](CC(=O)NCc3ccc(-c4ccccc4)cc3)O[C@H](CO)[C@H]1O2` gave FGF22 binding 0.
COc1ccc2nc(NC(=O)CSc3nnnn3C3CCCCC3)sc2c1 was read as Exocytosis inh 1, VLA-4 inh 12, MT1-MMP act inh -7, ABCB6 inh 2 102, DAGLB inh -2 and FGF22 binding 0.
Screening O=C(NNS(=O)(=O)c1ccc(Br)cc1)c1sccc1-n1cccc1 returned Exocytosis inh -3, VLA-4 inh 1, MT1-MMP act inh -2, ABCB6 inh 2 99, DAGLB inh 4 and FGF22 binding 44*.
`O=C(c1cc(F)c(F)c(F)c1F)N1CCN(C(=O)C2CCCO2)CC1` (centres undefined) gave Exocytosis inh 0, VLA-4 inh -15, MT1-MMP act inh -1, ABCB6 inh 2 99, DAGLB inh -1 and FGF22 binding 44*.
`CC(=O)c1ccc2c(c1)C1C=CCC1C(C(=O)O)N2` (centres undefined) gave Exocytosis inh -2, MT1-MMP act inh 3, ABCB6 inh 2 98 and FGF22 binding 44*.
`OCCC1CN(Cc2nc(-c3ccccc3)cs2)CCN1Cc1ccc(F)cc1` (centres undefined) gave Exocytosis inh 5, VLA-4 inh 4, MT1-MMP act inh -3, ABCB6 inh 2 93, DAGLB inh -2 and FGF22 binding 43*.
CC(/C=N/Nc1nc(C)cc(=O)[nH]1)=C\c1ccccc1 was read as Exocytosis inh -18, VLA-4 inh -6, MT1-MMP act inh 0, ABCB6 inh 2 98, DAGLB inh 3 and FGF22 binding 43*.
For C[C@H]1CN([C@@H](C)CO)S(=O)(=O)c2ccc(C#CC3CC3)cc2O[C@H]1CN(C)S(C)(=O)=O the results were FGF22 binding 0.
For O=S(=O)(c1ccc(F)cc1)N1CCN(C(=S)NCc2ccccc2)CC1 the results were Exocytosis inh 6, VLA-4 inh 7, MT1-MMP act inh 9, ABCB6 inh 2 103, DAGLB inh -2 and FGF22 binding 44*.
`COc1ccc(CNC(=O)c2cc(S(=O)(=O)N3CCCCC3)ccc2N2CCOCC2)cc1OC` gave Exocytosis inh -2, MT1-MMP act inh 9, ABCB6 inh 2 98, DAGLB inh -3 and FGF22 binding 0.
`Cn1c(C(=O)N2CCN(c3ccc([N+](=O)[O-])cc3)CC2)cc2c(=O)[nH]c3ccccc3c21` gave Exocytosis inh 0, MT1-MMP act inh 3, ABCB6 inh 2 90, DAGLB inh 0 and FGF22 binding 44*.
CCOc1cc(NC(=S)NCCc2ccccc2)c(OCC)cc1NC(C)=O was read as Exocytosis inh -4, VLA-4 inh 9, MT1-MMP act inh 1, ABCB6 inh 2 95, DAGLB inh 0 and FGF22 binding 43*.
`COc1cccc(C#Cc2cnc3c(c2)C(=O)N([C@@H](C)CO)C[C@@H](C)[C@H](CN(C)C(C)=O)O3)c1` gave FGF22 binding 0.
Screening C/C(=N/NC(=O)c1sc(NS(=O)(=O)c2ccc(C)cc2)nc1C)c1sc(N)nc1C returned Exocytosis inh -1, VLA-4 inh -45, MT1-MMP act inh 0, ABCB6 inh 2 96, DAGLB inh 5 and FGF22 binding 43*.
`CC(=O)c1ccc(NS(=O)(=O)c2ccccc2)cc1` gave Exocytosis inh -3, VLA-4 inh -13, MT1-MMP act inh 9, ABCB6 inh 2 97 and DAGLB inh -1.
Screening Cc1cc(CNC(=O)c2cc(COc3c(F)cccc3F)on2)nn1C returned Exocytosis inh 2, VLA-4 inh 10, MT1-MMP act inh 0, ABCB6 inh 2 95, DAGLB inh 3 and FGF22 binding 44*.
C#CCN1CCc2onc(-c3ccc(Br)cc3)c2C1=O was read as Exocytosis inh -1, MT1-MMP act inh 2 and FGF22 binding 43*.
COc1cc(/C=C/C(=O)c2ccc3c(c2)OCCO3)cc(Br)c1OCC(=O)N(C)C was read as Exocytosis inh 102*, VLA-4 inh 14, MT1-MMP act inh -48, ABCB6 inh 2 105, DAGLB inh -14 and FGF22 binding 0.
COC(=O)C[C@H]1CC[C@H]2[C@@H](COc3ccc(NC(=O)Cc4cccs4)cc3C(=O)N2C)O1 was read as FGF22 binding 0.
`Cc1ccc(/C=C/C(=O)NCc2ccc(S(N)(=O)=O)cc2)o1` gave Exocytosis inh -1, MT1-MMP act inh -6, ABCB6 inh 2 98, DAGLB inh 0 and FGF22 binding 43*.
`C[C@H]1CN([C@@H](C)CO)C(=O)Cc2cc(NC(=O)c3ccncc3)ccc2O[C@H]1CN(C)S(=O)(=O)c1ccc(F)cc1` gave FGF22 binding 0.
`CC(C)N(C(=O)Cn1cc(SCC(=O)NCc2ccco2)c2ccccc21)C(C)C` gave Exocytosis inh -2, VLA-4 inh 19, MT1-MMP act inh -5, ABCB6 inh 2 96, DAGLB inh -1 and FGF22 binding 1.7*.
